Most compounds without a hit are left out; they make up all but 2.5% or so of the library.
MEKK2wt PB1 HTS: raises or lowers MEK5 binding to wildtype human MEKK2 PB1 domain; bead flow cytometry, Alexa488-MEK5 binding to MEKK2 WT; actives lie on both sides; binding response (% of control), % at 10 µM; Q9Y2U5; hit rate 1.1% among 290,000; in the data active means binding response below about 67% or above about 130%
ABCG2 block: human ABCG2 inhibition, ABCB1 as counter-screen; IgMXP3 cells, JC-1 efflux, flow cytometry; inhibition, % at 6.6 µM; hit rate 0.1% among 190,000; AID 1325; Q9UNQ0;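 active means inhibition above 80%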;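 further: 0% = DMSO and 100% = nicardipine control wells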
Target sequence (Q9UNQ0 whole entry, looked up): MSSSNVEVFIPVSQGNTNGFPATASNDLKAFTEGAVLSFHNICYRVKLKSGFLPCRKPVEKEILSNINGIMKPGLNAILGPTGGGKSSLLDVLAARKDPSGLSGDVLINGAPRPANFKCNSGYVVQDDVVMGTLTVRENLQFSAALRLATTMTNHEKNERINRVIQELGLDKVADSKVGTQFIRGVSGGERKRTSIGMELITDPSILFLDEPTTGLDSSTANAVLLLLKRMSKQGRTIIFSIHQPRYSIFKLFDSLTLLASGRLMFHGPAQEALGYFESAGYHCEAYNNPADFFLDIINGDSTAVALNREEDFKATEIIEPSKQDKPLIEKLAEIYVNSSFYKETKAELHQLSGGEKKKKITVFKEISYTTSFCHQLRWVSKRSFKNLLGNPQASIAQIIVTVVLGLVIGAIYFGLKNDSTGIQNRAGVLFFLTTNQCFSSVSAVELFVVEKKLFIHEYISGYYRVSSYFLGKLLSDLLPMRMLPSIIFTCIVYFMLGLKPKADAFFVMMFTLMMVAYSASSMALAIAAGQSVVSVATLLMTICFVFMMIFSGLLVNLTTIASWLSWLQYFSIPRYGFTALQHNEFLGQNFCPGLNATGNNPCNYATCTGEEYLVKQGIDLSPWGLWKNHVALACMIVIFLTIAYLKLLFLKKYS
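Times: 10 min at 25 °C | Test system: Two drug-resistant human cell lines, ABCG2 and ABCB1 | Quantity: 3 million cells/mL final, two lines in 1:1 ratio | Signal: Flow cytometry, 530 nm JC-1 signal | Dosing: Compound at 6.6 µM | Controls: Nicardipine and DMSO wells | Reagent: JC-1 as fluorescent efflux pump substrate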
ABCB1 block: human ABCB1 inhibition, ABCG2 as counter-screen; CCRF-Adr cells, JC-1 efflux, flow cytometry; inhibition, % at 6.6 µM; hit rate 0.067% among 190,000; AID 1326; in the data active means inhibition above about 40%;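 further: 0% = vehicle and 100% = reference inhibitor; higher value means more JC-1 retained so stronger ABCB1 efflux block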
MEKK3 PB1 HTS: raises or lowers MEK5 binding to the human MEKK3 PB1 domain; Q99759; bead-based flow cytometry, Alexa488-MEK5 binding to MEKK3; actives lie on both sides; 0 = blocked by unlabeled MEK5, 100 = vehicle; binding response (% of control), % at 10 µM; hit rate 1.4% among 290,000; AID 1529;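 active means binding response more than 3 SD above or below the average of its plate-row segment, actives on both sides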;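 further: Alexa488 bead fluorescence after subtracting the streptavidin-only scavenger bead signal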
MEKK2mut PB1 HTS: signal of MEK5 binding to mutant human MEKK2 PB1 domain | bead flow cytometry, Alexa488-MEK5 binding to MEKK2 mutant | percent response, % at 10 µM | hit rate 0.35% among 290,000 | AID 1530; in the data active means percent response above about 24%, passing the limit was not always enough
Efflux pump inh: inhibitors of Candida antifungal efflux pumps expressed in yeast | S. cerevisiae Candida pump triplex, Nile Red efflux | inhibition, % at 10 µM | hit rate 0.44% among 330,000 | AID 485275;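 active means plate passing quality check with inhibition over a set limit, or well fluorescence over plate mean plus 4 SD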;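 further: Nile Red retained in pooled yeast measured as flow cytometry median fluorescence; 0% = buffer negative control and 100% = Enniatin B positive control; higher means more Nile Red kept so more efflux inhibition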
MEKK2wt confirm: raises or lowers MEK5 binding to wildtype human MEKK2, retest. hit rate 2.4% among 5,900. binding response (% of control), % at 10 µM. AID 1892. shares compounds with MEKK3 PB1 HTS. bead flow cytometry, Alexa488-MEK5 binding to MEKK2 WT; actives lie on both sides; in the data active means binding response below about 16% or above about 210%; inactive means in between
MEKK2mut confirm: signal of MEK5 binding to mutant human MEKK2, retest; percent response, % at 10 µM; hit rate 2% among 5,900; shares compounds with MEKK3 PB1 HTS; bead flow cytometry, Alexa488-MEK5 binding to MEKK2 mutant; in the data active means percent response mostly above about 71%, no sharp cut-off; inactive means mostly below about 38%;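 further: higher means compound restores mutant binding toward wildtype level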
MEKK3 confirm: confirmation of inhibitors of MEK5 binding to human MEKK3. shares compounds with MEKK3 PB1 HTS. bead flow cytometry, Alexa488-MEK5 binding to MEKK3; stronger effect = lower value. binding response (% of control), % at 10 µM. hit rate 1.8% among 5,900. AID 1894;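 active means binding response below 72% of control, or above a set upper limit, though filed actives all read lower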;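 further: 100% = DMSO only wells and 0% = binding blocked by excess unlabeled MEK5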
* marks the source's active call; other numbers are inactive results; nt = no result shown; [ ] = dose if it differs, or a comment.

SMILES	MEKK2wt PB1 HTS	ABCG2 block	ABCB1 block	MEKK3 PB1 HTS	MEKK2mut PB1 HTS	Efflux pump inh	MEKK2wt confirm	MEKK2mut confirm	MEKK3 confirm
O=C(COC(=O)CN1C(=O)C(=O)c2ccccc21)OCN1C(=O)c2ccccc2C1=O	89	4	2	85	-3	0	nt	nt	nt
Cc1ccc(Nc2nc(NCC3CCCO3)nc(N)c2[N+](=O)[O-])cc1C (stereo not drawn)	95	10	0	74*[inhibitor]	-1	1	106	5	102
CC1(c2ccc3ccccc3c2)NC(=O)N(CC(=O)N2CCCC(C(F)(F)F)C2)C1=O (stereo not drawn)	nt	nt	nt	nt	nt	0	nt	nt	nt
Cc1cccc(N=C2Sc3nc4c(C)c(C)ccc4cc3CN2CCN2CCOCC2)c1	144*	22	1	113	24*	0	136	17	108
Cc1ccc(SCC(=O)NCC2CCCO2)cc1 (stereo not drawn)	94	10	1	96	-10	0	nt	nt	nt
COc1ccc(C(=O)N2CCC(c3ccccc3)CC2)c(OC)c1OC	123	0	0	134*	2	0	109	0	102
COc1ccc(NS(=O)(=O)c2ccc(/C=C/C(=O)O)cc2)cc1S(=O)(=O)N1CCOCC1	106	nt	nt	105	3	0	nt	nt	nt
O=[N+]([O-])c1ccc(N2CCNCC2)cc1Sc1nc2ccccc2[nH]1	144*	9	0	104	19	0	107	-1	102
CC1CC(C)CN(CCOCCSc2ccccc2)C1 (stereo not drawn)	111	5	0	95	12	0	nt	nt	nt
COC(=O)C1=C(C)Nc2[nH]c(=S)[nH]c(=O)c2C1c1ccc(O)cc1 (stereo not drawn)	99	nt	nt	102	-1	0	nt	nt	nt
COCC(=O)NCc1ccc2c(c1)cc(C)n2C	92	5	1	92	-1	0	nt	nt	nt
CCOC(=O)NN1C(=O)c2ccccc2NC1c1ccc(OC)cc1 (stereo not drawn)	100	2	1	124	0	0	nt	nt	nt
CN(C)CCCNS(=O)(=O)c1ccc(N2CCN(Cc3ccc4c(c3)OCO4)CC2)c([N+](=O)[O-])c1	113	nt	nt	100	8	0	nt	nt	nt
COCCNC(=O)CSc1nc2cc(OC)c(OC)cc2c(=O)n1Cc1ccc(OC)cc1	90	8	2	101	-4	0	nt	nt	nt
FC(F)(F)c1ccc(-c2nnc(-c3ccccn3)c(-c3ccccn3)n2)nc1	66	nt	nt	61*[inhibitor]	-37	0	106	3	103
Nc1nnc(-c2cc3c(ccc4ccccc43)oc2=O)s1	92	1	0	101	-6	nt	nt	nt	nt
COc1ccc(C(=O)/C=C/c2cn(CC(O)CN3CCN(C)CC3)c3ccccc23)cc1OC (stereo not drawn)	120	nt	nt	98	8	0	nt	nt	nt
CSCCC(NC(N)=O)C(=O)Nc1cccc(S(=O)(=O)N2CCOCC2)c1 (stereo not drawn)	83	-1	0	72*[inhibitor]	-9	0	98	0	102
O=C(c1cc(COc2c(F)cccc2F)on1)N1CCC(c2ccccc2Cl)C1 (stereo not drawn)	51	3	-1	49*[inhibitor]	-35	0	96	-5	100
CC(=O)[C@@]1(O)CC[C@H]2[C@@H]3CCC4=CC(=O)CC[C@]4(C)[C@H]3CC[C@@]21C	98	2	1	89	2	1	nt	nt	nt
O=C(COC(=O)/C=C/c1ccccc1Cl)NCCNC(=O)COC(=O)/C=C/c1ccccc1Cl	96	nt	nt	97	-7	0	nt	nt	nt
O=C(COC(=O)c1ccccc1Nc1ccc(SC(F)F)cc1)NCc1ccco1	105	2	0	103	4	0	nt	nt	nt
O=C(COc1ccc(Br)cc1CNCCc1ccccc1)NCc1ccccc1	145*	-1	4	100	6	0	150	35	112
O=C(Nc1ccccc1)C(c1ccccc1)C1CCCC1 (stereo not drawn)	104	18	4	148*	0	nt	107	10	105
O=C(Nc1ccc(CN2CCCCC2)cc1)Nc1ccc(Br)cc1Cl	165*	0	0	113	11	0	144	20	104
SMILES	MEKK2wt PB1 HTS	ABCG2 block	ABCB1 block	MEKK3 PB1 HTS	MEKK2mut PB1 HTS	Efflux pump inh	MEKK2wt confirm	MEKK2mut confirm	MEKK3 confirm
c1ccc(CNc2cncnc2)cc1	110	nt	nt	108	4	0	nt	nt	nt
CCOC(=O)CSc1ncnc2c1sc1nc(N3CCOCC3)c3c(c12)CCCC3	93	4	1	82*[inhibitor]	-12	0	98	-1	104
O=C(COc1ccccc1-c1ccccc1)c1ccccc1	90	16	0	97	3	1	nt	nt	nt
CCOc1cc(CNCCCN2CCOCC2)cc(Br)c1OCc1ccccc1Cl	199*	1	0	114	78*	0	173	33	105
Cc1ccc(-c2cn3cccnc3n2)cc1NC(=O)c1cccs1	103	-13	-1	133*	0	0	99	-1	99
CCCCCCN1C=CC=C/C1=C\C=C(C#N)C#N	97	nt	nt	105	3	0	nt	nt	nt
CCCCC(c1nnnn1CC1CCCO1)N1CCN(c2cccc(C)c2C)CC1 (stereo not drawn)	109	0	1	104	18	0	nt	nt	nt
c1cc(Nc2ncnc3sccc23)cc(-c2nnc3n2CCCCC3)c1	-1.0*[inhibitor]	3	0	-1.0*[inhibitor]	-17	0	107	4	103
COc1ccc(CNC(=O)C(=O)NCCC2CCCCN2S(=O)(=O)c2cccs2)cc1 (stereo not drawn)	nt	nt	nt	nt	nt	0	nt	nt	nt
COc1ccc(C(CCN2CCCCC2)c2c(OC)cc(OC)c3c(-c4ccccc4)cc(=O)oc23)cc1 (stereo not drawn)	182*	nt	nt	106	26*	0	153	22	106
CSc1cccc(NC(=O)/C=C/c2ccc(Cl)cc2)c1	146*	-3	-1	107	10	0	126	12	107
Cc1ccc(S(=O)(=O)/N=C/c2ccc(N(C)C)cc2)cc1	90	2	0	95	-2	0	nt	nt	nt
COc1ccc(-c2cc(-c3ccc(F)cc3)nc(N3CCN(C)CC3)n2)cc1	201*	4	1	122	39	0	205	78*	117
Cc1[nH]n(-c2ccc([N+](=O)[O-])cc2)c(=O)c1C=NCCN1CCN(C(=O)c2cccc(F)c2)CC1	126	3	1	127*	8	0	110	13	105
NCCNc1ccc([N+](=O)[O-])c(Sc2nc3ccccc3[nH]2)c1	115	-2	-2	116	6	0	nt	nt	nt
N#CC1(C#N)CC(C=O)=C(N)C1(C#N)CC(=O)C12CC3CC(CC(C3)C1)C2 (stereo not drawn)	98	-2	0	98	-2	0	nt	nt	nt

Screening results deposited in PubChem by NMMLSC.
